Assay results from ChEMBL document CHEMBL1125740, “Heterocyclic quinones. 17. A new in vivo active antineoplastic drug: 6,7-bis(1-aziridinyl)-4-[[3-(N,N-dimethylamino)propyl]amino]-5,8- quinazolinedione” (J Med Chem, 1991).
“And” between values parts separate entries of the source, which are not always exact repeats. Equal values may be shown once.

Assays:
P388 [1] = assay: Compound was evaluated in vivo for antitumor activity after intraperitoneal administration against P388/L-PAM(14) for % increase in life span at an optimal dose of 0.2 mg/kg/injection at 1,2,3,4 day schedule.; format: functional; details: Mus musculus, P388, ip
[2] = Compound was evaluated in vivo for antitumor activity against Lewis Lung cercinoma after injecting the compound intravenously for total dose.; format: functional, Mus musculus
In short: (§1)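 Lewis lung carcinoma: 10^6 cells implanted im into C57Bl/6-derived hosts. Drug given iv on days 5, 9 and 13, 10 mice per group. Median tumor burden and weight nadir recorded. Survivors were killed on day 19, and their lungs were fixed in Fekete solution so that macroscopic metastases could be counted.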

L1210 [3] = assay: Compound was evaluated in vivo for antitumor activity after intraperitoneal administration against L1210(935)for % increase in life span at an optimal dose of 0.1 mg/kg/injection at 1-4 day schedule.; format: functional; details: Mus musculus, L1210, ip
In short: (§2)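 L1210 leukemia, maintained in DBA/2 mice, was given ip as 10⁵ cells on day 0 to F1 hybrid or strain-of-origin mice over 18 g, in groups of 8. Dosing was ip from day 1, and mortality was checked daily. Median day of death counts dying mice only. %ILS = 100×(treated − control median day of death)/control median. Tumor-free survivors were counted on day 60. Weight change is g/mouse at nadir.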

B16 [4] = assay: Compound was evaluated in vivo for antitumor activity against B16 melanoma 2 after injecting the compound intravenously for percent T/C; format: functional, Mus musculus
P388 [5] = assay: Compound was evaluated in vivo for antitumor activity after intraperitoneal administration against P388/L-PAM(12) for % increase in life span at an optimal dose of 0.75 mg/kg/injection; format: functional; details: Mus musculus, P388, ip
P388 [6] = assay: Compound was evaluated in vivo for antitumor activity after intraperitoneal administration against P388/L-PAM(14) for tumor free survivors at an optimal dose of 0.125 mg/kg/injection at 1,4,7,11 day schedule.; format: functional, Mus musculus
P388 [7] = assay: Compound was evaluated in vivo for antitumor activity after intraperitoneal administration against P388 (1313) for tumor free survivors at an optimal dose of 0.5 mg/kg/injection on day 60; format: functional, Mus musculus
P388 [8] = assay: Compound was evaluated in vivo for antitumor activity after intraperitoneal administration against P388/L-PAM(14) for mortality range at an optimal dose of 0.5 mg/kg/injection at one day schedule.; format: functional, Mus musculus
[9] = Compound was evaluated in vivo for antitumor activity against colon adenocarcinoma 38 after injecting the compound intravenously for total dose.; format: functional, Mus musculus
P388 [10] = assay: Compound was evaluated in vivo for antitumor activity after intraperitoneal administration against P388 (1313) for mortality range at an optimal dose of 0.2 mg/kg/injection; format: functional, Mus musculus
[11] = Compound was evaluated in vivo for antitumor activity against colon adenocarcinoma 38 after injecting the compound intravenously for median tumor burden; format: functional, Mus musculus
M5076 = assay: Compound was evaluated in vivo for antitumor activity against M5076 after injecting the compound intravenously for toxicity related death.; format: functional, Mus musculus
P388 [12] = assay: Compound was evaluated in vivo for antitumor activity after intraperitoneal administration against P388/L-PAM(14) for % increase in life span at an optimal dose of 0.125 mg/kg/injection at 1,4,7,11 day schedule.; format: functional; details: Mus musculus, P388, ip
P388 [13] = assay: Compound was evaluated in vivo for antitumor activity after intraperitoneal administration against P388/L-PAM(14) for total dose at an optimal dose of 0.25 mg/kg/injection at 1,4,7,11 day schedule.; format: functional, Mus musculus
P388 [14] = assay: Compound was evaluated in vivo for antitumor activity after intraperitoneal administration against P388 (1313) for tumor free survivors at an optimal dose of 0.25 mg/kg/injection; format: functional, Mus musculus
[15] = Compound was evaluated in vivo for antitumor activity against Glasgow osteogenic sarcoma after injecting the compound intravenously for percent T/C (value in parentheses indicates the day of evaluation); format: functional, Mus musculus
[16] = Compound was evaluated in vivo for antitumor activity against Lewis Lung cercinoma after injecting the compound intravenously for median tumor burden; format: functional, Mus musculus; in short: as §1
[17] = Compound was evaluated in vivo for antitumor activity against mammary adenocarcinoma 16/C after injecting the compound intravenously for total dose.; format: functional, Mus musculus
In short: (§3)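 30-60 mg tumor fragments implanted sc by trocar on day 0 into C57Bl/6-derived hosts (B16) or C3H/He-derived hosts (16/C). Drug given iv on days 6, 9 and 13 (B16) or 6, 9 and 12 (16/C), 10 mice per group. Tumors measured by caliper. T/C % taken from median tumor burden of treated vs control groups on day 15 (B16) or day 14 (16/C). Body weight change per mouse recorded at nadir.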

P388 [18] = assay: Compound was evaluated in vivo for antitumor activity after intraperitoneal administration against P388/L-PAM(14) for mortality range at an optimal dose of 0.4 mg/kg/injection at 1,2,3,4 day schedule.; format: functional, Mus musculus
P388 [19] = assay: Compound was evaluated in vivo for antitumor activity after intraperitoneal administration against P388/L-PAM(14) for median day of death at an optimal dose of 0.4 mg/kg/injection at 1,2,3,4 day schedule.; format: functional, Mus musculus
P388 [20] = assay: Compound was evaluated in vivo for antitumor activity after intraperitoneal administration against P388/L-PAM(14) for median day of death at an optimal dose of 0.1 mg/kg/injection at 1,2,3,4 day schedule.; format: functional, Mus musculus
L1210 [21] = assay: Compound was evaluated in vivo for antitumor activity after intraperitoneal administration against L1210(935)for % increase in life span at an optimal dose of 1 mg/kg/injection at 1 day schedule.; format: functional; details: Mus musculus, L1210, ip, 24 h; in short: as §2
P388 [22] = assay: Compound was evaluated in vivo for antitumor activity after intraperitoneal administration against P388 (1303) for median day of death at an optimal dose of 0.75 mg/kg/injection; format: functional, Mus musculus
B16 [23] = assay: Compound was evaluated in vivo for antitumor activity against B16 melanoma after injecting the compound intravenously for toxicity related death.; format: functional, Mus musculus; in short: as §3
P388 [24] = assay: Compound was evaluated in vivo for antitumor activity after intraperitoneal administration against P388 (1313) for total dose at an optimal dose of 0.5 mg/kg/injection; format: functional, Mus musculus
B16 [25] = assay: Compound was evaluated in vivo for antitumor activity against B16 melanoma after injecting the compound intravenously for change in body weight.; format: functional, Mus musculus; in short: as §3
P388 [26] = assay: Compound was evaluated in vivo for antitumor activity after intraperitoneal administration against P388/L-PAM(12) for total dose at an optimal dose of 0.75 mg/kg/injection; format: functional, Mus musculus
P388 [27] = assay: Compound was evaluated in vivo for antitumor activity after intraperitoneal administration against P388/L-PAM(14) for change in body weight at an optimal dose of 0.125 mg/kg/injection at 1,4,7,11 day schedule.; format: functional, Mus musculus
P388 [28] = assay: Compound was evaluated in vivo for antitumor activity after intraperitoneal administration against P388/L-PAM(14) for tumor free survivors at an optimal dose of 0.2 mg/kg/injection at 1,2,3,4 day schedule.; format: functional, Mus musculus
P388 [29] = assay: Compound was evaluated in vivo for antitumor activity after intraperitoneal administration against P388/L-PAM(14) for % increase in life span at an optimal dose of 1 mg/kg/injection; format: functional; details: Mus musculus, P388, ip
L1210 [30] = assay: Compound was evaluated in vivo for antitumor activity after intraperitoneal administration against L1210(935)for change in body weight at an optimal dose of 0.4 mg/kg/injection at 1-4 day schedule.; format: functional, Mus musculus; in short: as §2
P388 [31] = assay: Compound was evaluated in vivo for antitumor activity after intraperitoneal administration against P388 (1313) for total dose at an optimal dose of 1 mg/kg/injection; format: functional, Mus musculus

In the case of `CN(C)CCCNc1ncnc2c1C(=O)C(N1CC1)=C(N1CC1)C2=O`, the ILS at 0.2 mg/kg (P388 [1]) was 36%, the Total dose [2] was 1.2 mg/kg and 0.6 mg/kg and the ILS at 0.1 mg/kg (L1210 [3]) was 27%. It also gave a T/C (B16 [4]) of 53%, an ILS at 0.75 mg/kg (P388 [5]) of 19% and a Survivors (P388 [6]) of 0. The Survivors (P388 [7]) was 0, the Mortality (P388 [8]) was 22 days and the Total dose [9] was 0.5 mg/kg. For the same compound, the Optimal dose (P388 [10]) was 28 mg/kg, the Tumor burden [11] was 416 and the Toxicity (M5076) was 0. It also gave an ILS at 0.125 mg/kg (P388 [12]) of 10%, a Total dose (P388 [13]) of 1 mg/kg and a Survivors (P388 [14]) of 0. The T/C [15] was 0%, the Tumor burden [16] was 7717 mg and 7748 mg and the Total dose [17] was 1.2 mg/kg and 0.6 mg/kg. For the same compound, the Mortality (P388 [18]) was 27 days, the “Median day of death” value (P388 [19]) was 20 and the “Median day of death” value (P388 [20]) was 14. For the same compound, the ILS at 1 mg/kg (L1210 [21]) was 27%, the “Median day of death” value (P388 [22]) was 18.5 and the Toxicity (B16 [23]) was 0. For the same compound, the Optimal dose (P388 [24]) was 2 mg/kg, the “Change in body weight” value (B16 [25]) was 0.9 g mouse-1 and 0.8 g mouse-1 and the Optimal dose (P388 [26]) was 0.75 mg/kg. For the same compound, the “Change in body weight” value (P388 [27]) was 0.8 g mouse-1, the Survivors (P388 [28]) was 0 and the ILS at 1 mg/kg (P388 [29]) was 36%. The “Change in body weight” value (L1210 [30]) was 0.3 g mouse-1 and the Optimal dose (P388 [31]) was 1 mg/kg.
